The values that follow come from publication PMC13022283 (Scientific Reports, 2026).

Molecules are shown by their SMILES. Entries after “also recorded” stand apart in the source; their conditions may differ.

One data set addresses T1, h-NTPDase1 (Homo sapiens, UniProt P49961).
T1 sequence (P49961 1-510): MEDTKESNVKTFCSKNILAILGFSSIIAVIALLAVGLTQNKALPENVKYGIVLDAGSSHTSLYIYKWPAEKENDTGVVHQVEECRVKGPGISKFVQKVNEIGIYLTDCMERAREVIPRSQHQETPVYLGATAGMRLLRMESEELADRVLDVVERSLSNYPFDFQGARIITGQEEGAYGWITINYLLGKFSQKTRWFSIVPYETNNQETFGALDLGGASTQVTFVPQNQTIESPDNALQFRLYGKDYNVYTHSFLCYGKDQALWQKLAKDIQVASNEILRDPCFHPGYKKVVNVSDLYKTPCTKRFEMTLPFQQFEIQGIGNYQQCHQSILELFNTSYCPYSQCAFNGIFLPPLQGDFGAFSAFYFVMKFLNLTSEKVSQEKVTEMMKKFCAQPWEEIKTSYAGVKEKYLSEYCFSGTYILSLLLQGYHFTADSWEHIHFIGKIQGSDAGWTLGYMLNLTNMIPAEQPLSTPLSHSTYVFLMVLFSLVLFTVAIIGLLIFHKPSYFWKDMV
The data set can be described thus: h-NTPDase activity assay. It counts as biochemical. As to conditions: for inhibition at 100 µM: read-out: % Inhibition h-NTPDase1.

In a further data set the target is T2, h-NTPDase2 (Homo sapiens, UniProt Q9Y5L3).
T2 sequence (Q9Y5L3 1-495): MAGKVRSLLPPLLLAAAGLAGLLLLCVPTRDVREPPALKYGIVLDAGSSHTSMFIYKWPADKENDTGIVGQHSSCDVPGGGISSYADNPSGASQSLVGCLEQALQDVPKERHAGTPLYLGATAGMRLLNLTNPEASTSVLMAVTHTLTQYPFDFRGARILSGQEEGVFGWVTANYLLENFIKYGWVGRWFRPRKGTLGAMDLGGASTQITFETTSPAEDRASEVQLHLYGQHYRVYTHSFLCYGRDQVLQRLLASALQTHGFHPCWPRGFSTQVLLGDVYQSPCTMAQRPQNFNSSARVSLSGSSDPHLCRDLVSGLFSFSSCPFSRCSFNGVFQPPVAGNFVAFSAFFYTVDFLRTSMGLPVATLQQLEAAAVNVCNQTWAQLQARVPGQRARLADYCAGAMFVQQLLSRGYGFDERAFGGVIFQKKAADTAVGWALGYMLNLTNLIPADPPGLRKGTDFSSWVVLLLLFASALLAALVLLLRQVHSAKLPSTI
The data set can be described thus: h-NTPDase activity assay. The data set is classed as biochemical. As to conditions: for inhibition at 100 µM: read-out: % Inhibition h-NTPDase2.

The next data set in a line: MTT assay. It counts as cell-based, human. Particulars: human, MCF-7 breast cancer cells, MCF-7, 100 μM; for cytotoxicity at 24 h, 100 µM: % Cytotoxicity ± SD; for viability at 24 h, 100 µM: % Viability.
Data set [1] concerns A549 human lung carcinoma cells. The data set can be described thus: Fluorescence microscopy of treated cells. It counts as cell-based. Particulars: A549, 10 μM, 24 h incubation.
The next data set deals with h-NTPDases. As to the kind of experiment: h-NTPDase activity assay, all four isoenzymes. The data set is classed as biochemical, human. The procedure, abridged:
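Human NTPDase1, -2, -3 or -8 came from COS-7 cells transfected with plasmids via Lipofectamine, harvested at 44–48 h, sonicated and cleared of nuclei, with protein measured by Bradford. Enzyme per well was 12, 37, 43 or 63 ng respectively. Compound (0.1 mM final) was pre-incubated 10 min at 37 °C in 50 mM Tris–HCl, 5 mM CaCl2, pH 7.4. The reaction was started with ATP (100 µM), run 15 min, and stopped with malachite green; Pi was read at 630 nm.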

Data set [2] has as its system MCF-7 breast cancer cells. The data set can be described thus: MTT assay. The data set is classed as cell-based, human. Particulars: MCF-7, 100 μM, 24 h, 100 µM. In general terms: Formazan colour is commonly taken as a measure of viable cells.

By IC50 is commonly meant the concentration needed to halve the response being measured. As a reminder, the inhibition is the share of the control response that was lost under treatment. The term viability denotes a read-out of living cells in per cent, often relative to untreated cells. A higher viability goes with less harm to the cells. `O=C(NCc1ccc(F)cc1)c1ccc2ncccc2c1` [Compound 4b, N-(4-fluorobenzyl)quinoline-6-carboxamide]: on h-NTPDase1, the 50% inhibitory concentration (IC50) was 3.46 ± 0.49 µM and the inhibition at 100 µM was found to be 68.9%. Further, the inhibition at 100 µM on h-NTPDase2 is 26.2%. In “MTT assay”, the cytotoxicity at 24 h, 100 µM was determined as 25.1 ± 6.08% and the viability at 24 h, 100 µM was found to be 74.9%.

`Cc1ccc(CNC(=O)c2ccc3ncccc3c2)cc1` [Compound 4c, N-(4-methylbenzyl)quinoline-6-carboxamide]: at h-NTPDase1, inhibition was half-maximal at 6.13 ± 0.64 µM (IC50) and the inhibition at 100 µM is 57.7%. On h-NTPDase2, the IC50 was 6.39 ± 1.07 µM and the inhibition at 100 µM stood at 68.4%. In “MTT assay”, this compound returned a cytotoxicity at 24 h, 100 µM of 42.2 ± 0.81% and a viability at 24 h, 100 µM of 57.8%.

For `O=C(Nc1c(F)cccc1F)c1ccc2ncccc2c1` [Compound 4d, N-(2,6 difluorophenyl)quinoline-6-carboxamide], in data set [1], the “cytotoxicity seen in bright-field images” value is reported as “no signs of cytotoxicity”. The inhibition at 100 µM on h-NTPDase1 is 76.1%. Also, on h-NTPDase2, the IC50 was determined as 0.92 ± 0.17 µM and the inhibition at 100 µM is 80.1%. In “MTT assay”, this compound had a cytotoxicity at 24 h, 100 µM of 48 ± 12.7% and a viability at 24 h, 100 µM of 52%.

For `O=C(Nc1ccc(F)cc1F)c1ccc2ncccc2c1` [Compound 4e, N-(2,4 difluorophenyl)quinoline-6-carboxamide], on h-NTPDase1, the inhibition at 100 µM came to 32.6%. Besides, the inhibition at 100 µM at h-NTPDase2 was 36.4%. Besides, the “activity against all four h-NTPDase isoenzymes” value (shortened to “activity”) in the data set on h-NTPDases is “poor activity; also recorded: inactive”. In the data set “MTT assay”, the cytotoxicity at 24 h, 100 µM stood at 14.6 ± 2.48% and the viability at 24 h, 100 µM turned out to be 85.4%.

On to `O=C(Nc1ccccn1)c1ccc2ncccc2c1` [Compound 4g, N-(pyridin-2-yl)quinoline-6-carboxamide], for which, on h-NTPDase1, inhibition was half-maximal at 0.61 ± 0.09 µM (IC50) and the inhibition at 100 µM amounted to 58.5%. Besides, on h-NTPDase2, the inhibition at 100 µM is 33.9%. Further, in the data set “MTT assay”, the cytotoxicity at 24 h, 100 µM amounted to 47.4 ± 1.8% and the viability at 24 h, 100 µM is 52.6%.

Take `O=C(Nc1ccccc1I)c1ccc2ncccc2c1` [Compound 4h, N-(2-iodophenyl)quinoline-6-carboxamide]: the inhibition at 100 µM on h-NTPDase1 was 18.4%; on h-NTPDase2 it was 28.3%. In “MTT assay”, this compound returned a cytotoxicity at 24 h, 100 µM of 49.7 ± 2.17%. In the data set “MTT assay”, this compound came in with a viability at 24 h, 100 µM of 50.3%.

As for `O=C(Nc1ccc(I)cc1)c1ccc2ncccc2c1` [Compound 4k, N-(4-Iodophenyl)quinoline-6-carboxamide], the inhibition at 100 µM at h-NTPDase1 turned out to be 33.8%. Moreover, the inhibition at 100 µM on h-NTPDase2 turned out to be 18.6%. In addition, the “activity” value in the data set with h-NTPDases is given as “poor activity”. In addition, in “MTT assay”, the cytotoxicity at 24 h, 100 µM was 56.9 ± 16.9% and the viability at 24 h, 100 µM lay within 43 to 45%. Also, the “% Viability” value in data set [2] was determined as 43.1%.

As to `Cc1ccc(F)cc1NC(=O)c1ccc2ncccc2c1` [Compound 4l, N-(5-fluoro 2-methylphenyl)quinoline-6-carboxamide], the inhibition at 100 µM was found to be 32.4% at h-NTPDase1 and 41.2% at h-NTPDase2. Besides, the “activity” value in the data set on h-NTPDases is listed as “poor activity”. Also, the cytotoxicity at 24 h, 100 µM in the data set “MTT assay” was determined as 39.5 ± 15.5%. The compound also yielded a viability at 24 h, 100 µM in the data set “MTT assay” of 60.5%.
